Source: PubChem (several laboratories)
Sampled rows, rich in hits. Any-hit rate of the full collection: about 11%.
SF-1 act – SF-1 (human) activation; Q13285; CHO-K1 Gal4-SF-1 LBD luciferase reporter; % increase over DMSO SF-1-specific signal; activation, % at 10 µM; 65,000 tested, 1.9% active;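 active = activation above the mean activation of all tested compounds plus 3 SD, cut at about 50% in these data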
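Test system: transient Gal4-SF-1 LBD reporter, CHO-K1; Amount: 4,000 CHO-K1 cells per well; Doses: 10 µM only; Timing: compound exposure 20 h at 37 °C; Signal: luciferase light emission; Read-out basis: percent activation relative to DMSO median and mock-transfected background; Control set: DMSO negative control and −SF1 background wells; Replicates: one test per compound.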
D1 allo mod – D1 dopamine receptor (human) allosteric modulation; HEK293 D1, CRE-luciferase, dopamine EC30 potentiation; actives deviate in either direction; B-score at 10 µM; 58,000 tested, 5.9% active; AID 641;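 active = luminescence count or its row- and column-corrected plate score outside the 99.7% band of the plate's sample wells, on either side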
M1 antag – M1 muscarinic receptor (rat) antagonism | P08482 | CHO-M1 cells, Fluo-4 calcium, ACh EC80 antagonist mode; hits give low values | B-score at 10 µM | 64,000 tested, 3.4% active | AID 628;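 active = calcium fluorescence response, raw or row-and-column corrected B-score, differing from the plate sample mean either way at a set confidence level, mostly lower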
Target sequence (P08482 whole entry, looked up): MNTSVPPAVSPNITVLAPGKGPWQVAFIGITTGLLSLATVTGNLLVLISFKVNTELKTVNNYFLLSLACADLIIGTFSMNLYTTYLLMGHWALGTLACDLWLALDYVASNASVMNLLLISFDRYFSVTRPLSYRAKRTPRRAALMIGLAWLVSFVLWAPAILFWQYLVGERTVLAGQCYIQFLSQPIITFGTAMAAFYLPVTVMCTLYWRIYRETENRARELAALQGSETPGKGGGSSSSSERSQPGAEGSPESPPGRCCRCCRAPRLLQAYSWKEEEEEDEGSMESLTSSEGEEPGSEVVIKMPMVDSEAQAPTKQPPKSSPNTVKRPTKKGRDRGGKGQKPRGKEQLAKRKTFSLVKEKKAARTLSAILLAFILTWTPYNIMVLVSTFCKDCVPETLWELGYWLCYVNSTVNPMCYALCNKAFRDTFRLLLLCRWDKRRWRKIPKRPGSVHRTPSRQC
M1 agonist – agonists of M1 muscarinic receptor; CHO-M1 cells, Fluo-4 calcium fluorescence, agonist mode; hits give high values; B-score at 10 µM; 64,000 tested, 3% active;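 active = fluorescence rise, raw or as B-score row- and column-corrected plate score, outside the 99.7% band of its plate's samples, either direction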
RORA act – activates the human nuclear receptor RORA; P35398; CHO-K1 Gal4-RORA LBD luciferase reporter, luminescence; percent increase over mock-subtracted basal signal; activation, % at 10 µM; 65,000 tested, 1.5% active;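 active = activation above the mean of all tested compounds plus 3 SD, cut at about 49% in these data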;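 also: 0% = DMSO-treated RORA cells and 100% = added signal equal to DMSO minus mock-transfected cells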
mHtt clearance – compounds clearing mutant huntingtin protein; HeLa Exon1htt(103Q)mCFP, aggregate imaging; zero = plate's median compound well; inhibition, % at 1.5 µM; 47,000 tested, 0.42% active; AID 853;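 active = inhibition of aggregate fluorescence above about 70%, also judged a hit by eye on the cell image, limit read from the data, passing the limit was not always enough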;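 also: cells exposed to compound for three days before fixation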
* marks the source's active call; other numbers are inactive results; u = inconclusive; x = no result shown.

SMILES	SF-1 act	D1 allo mod	M1 antag	M1 agonist	RORA act	mHtt clearance
COc1ccccc1C1C(C(=O)c2cc3ccccc3o2)=C(O)C(=O)N1CCN1CCOCC1 (centres undefined)	-2.0	0.00203	-0.0668	-0.428	19.0	-21.5
COc1ccccc1N1CCN(C(=O)c2cc(-c3ccc(C)cc3)on2)CC1	-7.2	0.0361	-0.299	-0.0308	0.7	18.4
COCCNC(=O)C1CCCN(c2ncccn2)C1 (centres undefined)	-3.8	-0.0823	0.277	0.511	-14.0	26.0
CCOC(=O)c1ccc(NC(=O)c2nccnc2C(=O)O)cc1	20.3	x	-0.591	0.129	-4.5	x
CN(C)S(=O)(=O)c1ccc(-c2cn3ccccc3n2)cc1	x	x	x	x	x	21.5
COc1cc(C2NC(=O)NC(C)=C2C(=O)OC2CCCCC2)cc(Br)c1O (centres undefined)	17.9	-4*	0.422	-0.96	-21.8	2.2
O=C(CSc1ncn[nH]1)N1CCN(S(=O)(=O)c2ccccc2)CC1	x	x	x	x	x	-8.6
CCCNC(=O)C1CNc2ccccc2O1 (centres undefined)	x	x	x	x	x	5.6
Cc1ccccc1NC(=O)CCC(=O)OCC(=O)c1ccc(-c2ccccc2)cc1	x	x	x	x	x	15.8
c1ccc(-c2cn3c4c(sc3n2)CCCC4)cc1	-73.0	-9.94*	0.0999	-0.114	-73.8	x
CCC(c1nnc(SCc2nc3ccccc3s2)n1Cc1ccccc1)N(C)C (centres undefined)	60.7*	-0.44	0.328	0.342	48.0	7.9
COc1ccc(C(CC(=O)Nc2nccs2)n2cccc2)cc1 (centres undefined)	54.9*	-1.88	0.343	0.144	48.4	x
COc1ccc(CNC(=O)C2CCCN(S(=O)(=O)c3c(C)nn(C)c3C)C2)cc1 (centres undefined)	-1.4	-0.337	0.499	0.0626	8.4	-11.7
Cn1c(SCC(=O)c2ccccc2)nnc1-c1cnccn1	61.4*	x	-0.148	0.0696	30.0	x
Cc1nc(NC2=NCN(CCc3ccccc3)CN2)nc2c(C)cccc12	17.0	0.351	-0.845	0.0347	-13.7	17.9
Cn1c(SCC(=O)NC(C)(C)C)nnc1-c1cnccn1	x	x	x	x	x	-1.1
O=C(Nc1cccc(F)c1)Nc1ccccn1	61.6*	0.205	-0.274	0.574	61.3*	x
CC(C)CNC(=O)c1ccc(COc2ccc(Cl)cc2Cl)o1	x	x	x	x	x	21.2
COc1cccc(OC)c1C(=O)Nc1cccc(C(C)=O)c1	0.9	0.0541	0.703	0.42	-17.1	6.8
Brc1cccc(-c2nnc(SCc3ccon3)n2-c2ccccc2)c1	-6.8	3.12	0.373	-0.521	3.5	u
COn1c(=O)c(-c2cccs2)[n+]([O-])c2ccccc21	x	x	x	x	x	3.8
CC(C)(C)c1ccc(C(=O)N2CCC(C(=O)NCc3ccncc3)CC2)cc1	24.8	-0.352	-0.254	-0.445	59.6*	-42.4
CCC(CC)c1nnc(NC(=O)c2c(-c3ccccc3)noc2C)s1	9.6	1.17	-0.13	-0.567	7.7	-14.6
CCC(=O)N/C(N)=N/c1nc(C)c2cc(OC)ccc2n1	43.8	-0.381	-0.00169	-0.512	68.6*	9.2
c1ccc2c(c1)NC1(CCCCC1)n1c-2nc2ccccc21	31.0	0.709	0.1	0.23	52.9*	x
SMILES	SF-1 act	D1 allo mod	M1 antag	M1 agonist	RORA act	mHtt clearance
COc1ccc(-n2c(SCC(=O)NCc3ccco3)nc3c([nH]c4ccccc43)c2=O)cc1	x	x	x	x	x	-37.8
COc1cc(NC(=O)Nc2cccc(C(C)=O)c2)cc(OC)c1OC	26.5	x	-0.472	0.67	-14.0	75.2*
O=C(NC1CCCCCCC1)c1ccc2c(c1)N(Cc1ccc(F)cc1)C(=O)CS2=O (centres undefined)	-19.4	0.107	-0.0551	0.343	-15.4	6.2
Cc1ccc(NC(=S)NC(NC(=O)c2ccccc2C)C(Cl)(Cl)Cl)c(C)c1 (centres undefined)	x	x	x	x	x	-5.7
Cc1cc(C(=O)CSc2nnc(-c3cccs3)o2)c(C)n1-c1ccccc1	5.7	-3.55*	0.86	-0.445	-1.4	x
CCOc1ccc2nc(-c3ccccc3)[nH]c2c1	27.4	-2.09	0.0846	0.0149	66.8*	48.1
Cc1cc(NC(=O)CSc2ccc3c(c2)OCCO3)no1	-10.5	x	-0.0269	0.0651	-6.4	56.4
COc1cc(C(=O)N2CCN(c3ccc(C)cc3C)CC2)cc(OC)c1OC	12.2	-0.778	1.02	-0.558	64.0*	x
O=C(CSc1nnc(COc2ccccc2Cl)o1)NC(=O)NC1CCCC1	-4.6	-1.25	-0.723	0.79	-14.9	-23.4
